Measured values published in ChEMBL document CHEMBL1135550, “Highly potent geminal bisphosphonates. From pamidronate disodium (Aredia) to zoledronic acid (Zometa)” (J Med Chem, 2002).

Experiments:
[1] = organism: Rattus norvegicus; experiment: Effective dose for increased serum urea level rats after a treatment period of 1 hr in renal tolerability model; assay type: functional
[2] = Ratio of calvaria mineralization to calvaria bone resorption; assay type: functional
[3] = organism: Rattus norvegicus; experiment: Effective dose for increased cancellous bone hydroxy proline in young intact rats after a treatment period of 10 days; assay type: functional; conditions: 240 h
[4] = organism: Rattus norvegicus; experiment: Compound was tested for increased urinary excretion of MDH in rats after a treatment period of 14 days in renal tolerability model; assay type: functional, Urine
[5] = organism: Rattus norvegicus; experiment: Effective dose for increased cancellous bone area in young intact rats after a treatment period of 10 days; assay type: functional; conditions: 240 h
[6] = organism: Rattus norvegicus; experiment: Compound was tested for increased mucosal permeability of perfused ileal loop in rats after a treatment period of 2 hr in intestinal tolerability model; assay type: functional
[7] = organism: Mus musculus; experiment: Inhibition of mineralization in the calvaria assay of mouse; assay type: functional
In short: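 In vitro mineralization assay in mouse calvaria cultures. The read-out is calcium incorporation into the calvaria.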

[8] = organism: Mus musculus; experiment: Inhibition of bone resorption in the calvaria assay of mouse; assay type: functional
[9] = organism: Rattus norvegicus; experiment: Effective dose for increased radiographic bone density in young intact rats after a treatment period of 10 days; assay type: functional; conditions: 240 h
[10] = organism: Rattus norvegicus; experiment: Effective dose for increased cancellous bone calcium in young intact rats after a treatment period of 10 days; assay type: functional; conditions: 240 h
[11] = system: Rattus norvegicus; experiment: Effective dose after subcutaneous administration to TPTX rats for 50% reduction of hypercalcemia; assay type: functional; conditions: sc
In short: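 Young male rats (130-150 g) were thyroparathyroidectomized and allowed 4 days to recover, then fasting serum was sampled. Animals with serum Ca above 1.88 mM were discarded, and the rest were randomized into groups of 5. On days 5-8, 1,25(OH)2D3 (125 pmol/kg sc) was given with graded sc doses of bisphosphonate, and total serum calcium was measured. ED50 is the sc dose halving the hypercalcemia.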

[12] = organism: Mus musculus; experiment: Inhibition of bone mineralization in the calvaria assay of mouse; assay type: functional
[13] = Therapeutic ratio comparing nephrotoxic potential versus bone antiresorptive potency (reciprocal of ED50 (TPTX assay) / the total urinary malate dehydrogenase excretion); assay type: ADME, tissue-based, Urine
In short: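 Rats received repeated sc injections, with saline-injected controls. Malate dehydrogenase was totalled in units over eight 24-h urine collections from the start of dosing. The ratio is the reciprocal of the TPTX hypercalcemia ED50 (mg/kg) divided by total urinary MDH units.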

[14] = Therapeutic ratio comparing nephrotoxic potential versus bone antiresorptive potency ( reciprocal of ED50 (TPTX assay) / the total urinary malate dehydrogenase excretion); assay type: ADME; conditions: urine; read-out: Therapeutic ratio
In short: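 Ratio = (1/TPTX ED50 in mg/kg) ÷ total urinary malate dehydrogenase units, pooled from eight 24-h urine collections after starting repeated sc dosing. ED50 model: young male rats (130-150 g), thyroparathyroidectomized, 4-day recovery; rats with fasting serum Ca above 1.88 mM excluded; groups of 5. Days 5-8: 1,25(OH)2D3 125 pmol/kg sc plus graded sc bisphosphonate. ED50 = dose halving the hypercalcemia (total serum calcium).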

Row | Compound | ED50 [11] [µg/kg] | further results
1 | O.O=P(O)(O)C(O)(Cn1ccnc1)P(=O)(O)O [ZOLEDRONIC ACID] | – | ED100 [1]: 38000 µg/kg; Ratio [2]: 15000; ED50 [3]: 1.1 µg/kg; NOL [4]: > 1000 µg/kg; ED50 [5]: 0.071 µg/kg; NOL [6]: 10 mM; IC50 [7]: 30000 nM; IC50 [8]: 2 nM; ED50 [9]: 1.7 µg/kg; ED50 [10]: 0.17 µg/kg
2 | NCC(O)(P(=O)(O)O)P(=O)(O)O | 150 | –
3 | NCCCCCC(O)(P(=O)(O)O)P(=O)(O)O [NERIDRONIC ACID] | 60 | –
4 | O=P(O)(O)C(Cc1nccs1)P(=O)(O)O | 200 | –
5 | O=P(O)(O)C(Nc1nccn1Cc1ccccc1)P(=O)(O)O | 75 | –
6 | O=P(O)(O)C(O)(Cn1cccn1)P(=O)(O)O | > 300 | –
7 | Cc1cccc(OCCCN(C)CCC(O)(P(=O)(O)O)P(=O)(O)O)c1 | 1.7 | –
8 | CC(CC(O)(P(=O)(O)O)P(=O)(O)O)N(C)C (stereo unspecified) | 18 | –
9 | O=P(O)(O)C(NC1CCCCCC1)P(=O)(O)O [INCADRONIC ACID] | 7 | –
10 | NCCCCC(O)(P(=O)(O)O)P(=O)(O)O | 20 | –
11 | O=P(O)(O)C(Nc1nccs1)P(=O)(O)O | 5 | –
12 | CCCCN(CCCOc1ccccc1)CCC(O)(P(=O)(O)O)P(=O)(O)O | 500 | –
13 | O=P(O)(O)C(O)(CCN1CCN(c2ccccc2)CC1)P(=O)(O)O | > 10000 | –
14 | CCc1cnc(NC(P(=O)(O)O)P(=O)(O)O)s1 | 1.5 | –
15 | Cc1cnc(NC(P(=O)(O)O)P(=O)(O)O)s1 | 1.5 | IC50 [12]: 15000 nM; Ratio [2]: 375; IC50 [8]: 40 nM; Therapeutic ratio [13]: 4.5
16 | CN(CCCc1ccccc1)CCC(O)(P(=O)(O)O)P(=O)(O)O | 1 | IC50 [12]: 4000 nM; Ratio [2]: 80; IC50 [8]: 50 nM; Therapeutic ratio [13]: 120
17 | CCCCCN(C)CCC(O)(P(=O)(O)O)P(=O)(O)O [IBANDRONIC ACID] | 1.1 | –
18 | O=P(O)(O)C(N1CCCCC1)P(=O)(O)O | 800 | –
19 | CN(CCCSc1ccccc1)CCC(O)(P(=O)(O)O)P(=O)(O)O | 0.33 | –
20 | O=P(O)(O)C(O)(CCN1CCC(c2ccccc2)CC1)P(=O)(O)O | ~11 | –
21 | CN(C)CCC(O)(P(=O)(O)O)P(=O)(O)O [OLPADRONIC ACID] | 12 | –
22 | Cn1ccnc1NC(P(=O)(O)O)P(=O)(O)O | 5 | –
23 | O=P(O)(O)C(N1CCCC1)P(=O)(O)O | > 2000 | –

Row | Compound | ED50 [11] [µg/kg] | further results
24 | O=P(O)(O)C(O)(CCN1CCCCC1)P(=O)(O)O | 5.6 | –
25 | O=P(O)(O)C(O)(Cc1c[nH]cn1)P(=O)(O)O | 0.3 | –
26 | Cc1csc(NC(P(=O)(O)O)P(=O)(O)O)n1 | 100 | –
27 | O=P(O)(O)C(O)(CCN1CCCC1)P(=O)(O)O | 10 | –
28 | CN1CCN(CCC(O)(P(=O)(O)O)P(=O)(O)O)CC1 | ~400 | –
29 | O=P(O)(O)C(O)(C1CCNCC1)P(=O)(O)O | ~2500 | –
30 | COc1ccc(OCCCN(C)CCC(O)(P(=O)(O)O)P(=O)(O)O)cc1 | 1.2 | –
31 | CC(C)c1cnc(NC(P(=O)(O)O)P(=O)(O)O)s1 | 200 | –
32 | CN(CCCSc1ccc(Cl)cc1)CCC(O)(P(=O)(O)O)P(=O)(O)O | 7.8 | –
33 | CN(CCCc1ccc(Cl)cc1)CCC(O)(P(=O)(O)O)P(=O)(O)O | 0.7 | –
34 | CP(=O)(O)C(Nc1nccs1)P(C)(=O)O (stereo unspecified) | > 10000 | –
35 | O=P(O)(O)C(O)(Cn1cncn1)P(=O)(O)O | 600 | –
36 | CCN(CC)CCC(O)(P(=O)(O)O)P(=O)(O)O | 3 | –
37 | O=P(O)(O)C(O)(CCN1CCC(c2cccc(F)c2)CC1)P(=O)(O)O | 30 | –
38 | O=P(O)(O)C(Nc1ncc[nH]1)P(=O)(O)O | ~500 | –
39 | O=P(O)(O)C(Nc1nc2ccccc2[nH]1)P(=O)(O)O | > 10000 | –
40 | O=P(O)(O)C(N1CCCCCC1)P(=O)(O)O [N-(HEXAMETHYLENEIMINO)METHYLENEBISPHOSPHONIC ACID] | 40 | –
41 | O=P(O)(O)C(Nc1nc2ccccc2s1)P(=O)(O)O | > 3000 | –
42 | O=P(O)(O)C(O)(CCn1ccnc1)P(=O)(O)O | 45 | –
43 | CN(CCCOc1ccccc1)CCCC(O)(P(=O)(O)O)P(=O)(O)O | 100 | –
44 | CCCCc1cnc(NC(P(=O)(O)O)P(=O)(O)O)s1 | 0.9 | –
45 | O=P(O)(O)C(O)(CCNCCCc1ccccc1)P(=O)(O)O | 20 | –
46 | O=P(O)(O)C(O)(C1CCCCN1)P(=O)(O)O (stereo unspecified) | 50 | –

Row | Compound | ED50 [11] [µg/kg] | further results
47 | NCCCC(O)(P(=O)(O)O)P(=O)(O)O [ALENDRONIC ACID] | 8 | IC50 [12]: 20000 nM; Ratio [2]: 400; selectivity ratio [14]: 6.6; IC50 [8]: 50 nM
48 | O=P(O)(O)C(O)(CCN1CCCCCCC1)P(=O)(O)O | > 300 | –
49 | CN(CCCCCCOc1ccccc1)CCC(O)(P(=O)(O)O)P(=O)(O)O | 7500 | –
50 | CCCN(C)CCC(O)(P(=O)(O)O)P(=O)(O)O | 3 | –
51 | O=P(O)(O)C(O)(Cc1ncc[nH]1)P(=O)(O)O | 5 | –
52 | O=P(O)(O)C(O)(Cc1nccn1Cc1ccccc1)P(=O)(O)O | 25 | –
53 | CN(CCCOc1ccc(Cl)cc1)CCC(O)(P(=O)(O)O)P(=O)(O)O | 1.3 | –
54 | O=P(O)(O)C(O)(CCNCCSc1ccccc1)P(=O)(O)O | > 200 | –
55 | O=P(O)(O)C(O)(CCN1CCCCCC1)P(=O)(O)O | 25 | –
56 | Cc1[nH]cnc1CC(O)(P(=O)(O)O)P(=O)(O)O | 1.5 | –
57 | O=P(O)(O)C(O)(CCNCCc1ccccc1)P(=O)(O)O | 300 | –
58 | O=P(O)(O)C(O)(CCNCCCSc1ccccc1)P(=O)(O)O | 7 | –
59 | CNCCC(O)(P(=O)(O)O)P(=O)(O)O | ~15 | –
60 | O=P(O)(O)C(O)(CCCN1CCCC1)P(=O)(O)O | 25 | –
61 | O=P(O)(O)C(O)(CCN1CCC(c2ccccc2)C1)P(=O)(O)O (stereo unspecified) | 70 | –
62 | CCN(CCCOc1ccccc1)CCC(O)(P(=O)(O)O)P(=O)(O)O | 20 | –
63 | O=P(O)(O)C(O)(CCNCCCCc1ccccc1)P(=O)(O)O | 1 | –
64 | CN(C)CCC(N)(P(=O)(O)O)P(=O)(O)O [LIDADRONIC ACID] | > 200 | –
65 | CCCCCN(C)C(C)CC(O)(P(=O)(O)O)P(=O)(O)O (stereo unspecified) | 65 | –
66 | CC(N)CC(O)(P(=O)(O)O)P(=O)(O)O (stereo unspecified) | 3.4 | –
67 | CN(CCCOc1ccc(F)cc1)CCC(O)(P(=O)(O)O)P(=O)(O)O | 0.6 | –
68 | CN(CCCOc1ccccc1)CCC(O)(P(=O)(O)O)P(=O)(O)O | 0.5 | IC50 [12]: 9000 nM; Ratio [2]: 225; IC50 [8]: 40 nM; Therapeutic ratio [13]: 84
69 | CN(CCCCc1ccccc1)CCC(O)(P(=O)(O)O)P(=O)(O)O | 0.4 | –

Row | Compound | ED50 [11] [µg/kg] | further results
70 | CN(CCc1ccccc1)CCC(O)(P(=O)(O)O)P(=O)(O)O | 1.4 | IC50 [12]: 30000 nM; Ratio [2]: 1500; IC50 [8]: 20 nM; Therapeutic ratio [13]: 19
71 | CN(CCCCCCc1ccccc1)CCC(O)(P(=O)(O)O)P(=O)(O)O | 1500 | –
72 | O=P(O)(O)C(O)(CCc1c[nH]cn1)P(=O)(O)O | 20 | –
73 | CN(CCCCOc1ccccc1)CCC(O)(P(=O)(O)O)P(=O)(O)O | 4 | –
74 | Cc1ncn(CC(O)(P(=O)(O)O)P(=O)(O)O)c1C | 1.5 | –
75 | O=P(O)(O)C(O)(CCCCCN1CCCC1)P(=O)(O)O | 250 | –
76 | O=P(O)(O)C(O)(C1CNC1)P(=O)(O)O | > 3000 | –
77 | O=P(O)(O)C(O)(CCCCCN1CCC(c2ccccc2)CC1)P(=O)(O)O | > 300 | –
78 | CN(CCOc1ccc(Cl)cc1)CCC(O)(P(=O)(O)O)P(=O)(O)O | 1.7 | –
79 | O=P(O)(O)C(O)(CCNCCCOc1ccccc1)P(=O)(O)O | 1.2 | –
80 | O=P(O)(O)C(Nc1ncc(CCc2ccccc2)s1)P(=O)(O)O | 2.7 | –
81 | O=P(O)(O)C(O)(C1CCCNC1)P(=O)(O)O (stereo unspecified) | 250 | –
82 | CN(C)C(P(=O)(O)O)P(=O)(O)O | > 3000 | –
83 | Cn1ccnc1CC(O)(P(=O)(O)O)P(=O)(O)O | 0.6 | –
84 | CCCN(CCCOc1ccccc1)CCC(O)(P(=O)(O)O)P(=O)(O)O | 10 | –
85 | O=P(O)(O)C(O)(CCCN1CCC(c2ccccc2)CC1)P(=O)(O)O | 100 | –
86 | O=P(O)(O)C(O)(CCN1CCC(c2ccc(Cl)cc2)C1)P(=O)(O)O (stereo unspecified) | 3.5 | –
87 | O=P(O)(O)C(Nc1ncc(-c2ccccc2)s1)P(=O)(O)O | > 1000 | –
88 | CCCc1cnc(NC(P(=O)(O)O)P(=O)(O)O)s1 | 2 | –
89 | CN(C)CCC(P(=O)(O)O)P(=O)(O)O | 100 | –
90 | CC(CCc1ccccc1)NCCC(O)(P(=O)(O)O)P(=O)(O)O (stereo unspecified) | > 10000 | –
91 | CC(=O)NCCC(O)(P(=O)(O)O)P(=O)(O)O | > 1000 | –
92 | O=P(O)(O)C(O)(Cc1c[nH]c(-c2ccccc2)n1)P(=O)(O)O | > 3000 | –
